The results in this text go back to ChEMBL document CHEMBL3046529, “Chiral gamma-aryl-1H-1,2,4-triazole derivatives as highly potential antifungal agents: Design, synthesis, structure, and in vitro fungicidal activities” (J Agric Food Chem, 2008).

Experiment [1] concerns Rhizoctonia solani. The experiment can be described thus: In vitro fungicidal activity against Rhizoctonia solani assessed as mycelial growth inhibition at 100 mg/l at 26 degC after 48 hr by agar diffusion assay. It counts as functional. The following applies: read-out: GI. In short, it runs like this: (§1)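 Compound is dissolved in DMF and added aseptically to autoclaved agar that has cooled to about 45-50 °C, giving 100 mg/L in the medium. Solvent never exceeds […]. Plain medium is the blank. A 5 mm mycelial plug, cut from the margin of an actively growing colony, goes in the plate centre. Three replicate plates are sealed and kept at 26 °C in darkness. Colony diameter is read at 48 h. Inhibition % = (control − treated diameter)/control diameter.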

The subject of experiment [2] is Fusarium oxysporum. The experiment can be described thus: In vitro fungicidal activity against Fusarium oxysporum assessed as mycelial growth inhibition at 100 mg/l at 26 degC after 48 hr by agar diffusion assay. Conditions: read-out: GI. The class given is functional. In short, it runs like this:
as §1
(Agar diffusion results depend on both activity and mobility in agar.)

Experiment [3] concerns Colletotrichum gossypii. The experiment in a line: In vitro fungicidal activity against Colletotrichum gossypii assessed as mycelial growth inhibition at 100 mg/l at 26 degC after 48 hr by agar diffusion assay. The class given is functional. Conditions: read-out: GI. In short, it runs like this: as §1
The subject of experiment [4] is Dothiorella gregaria. The experiment in a line: In vitro fungicidal activity against Dothiorella gregaria assessed as mycelial growth inhibition at 100 mg/l at 26 degC after 48 hr by agar diffusion assay. The class given is functional. Conditions: read-out: GI. In short, it runs like this: as §1
The test system of experiment [5] is Botrytis cinerea. The experiment in a line: In vitro fungicidal activity against Botryotinia fuckeliana assessed as mycelial growth inhibition at 100 mg/l at 26 degC after 48 hr by agar diffusion assay. It counts as functional. Conditions: read-out: GI. A digest of the protocol:
as §1

Experiment [6] has as its system Fusarium graminearum. The experiment in a line: In vitro fungicidal activity against Fusarium graminearum assessed as mycelial growth inhibition at 100 mg/l at 26 degC after 48 hr by agar diffusion assay. The class given is functional. The following applies: read-out: GI. A digest of the protocol: as §1
Experiment [7] deals with Rhizoctonia solani. The experiment in a line: In vitro fungicidal activity against Rhizoctonia solani assessed as mycelial growth inhibition at 26 degC after 48 hr by agar diffusion assay. The class given is functional, organism-based.
The test system of experiment [8] is Fusarium oxysporum. The experiment in a line: In vitro fungicidal activity against Fusarium oxysporum assessed as mycelial growth inhibition at 50 mg/l at 26 degC after 48 hr by agar diffusion assay. It counts as functional. Conditions: read-out: GI.
In experiment [9] the test system is Botrytis cinerea. The experiment in a line: In vitro fungicidal activity against Botryotinia fuckeliana assessed as mycelial growth inhibition at 26 degC after 48 hr by agar diffusion assay. The class given is functional, organism-based.
The subject of experiment [10] is Colletotrichum gossypii. The experiment in a line: In vitro fungicidal activity against Colletotrichum gossypii assessed as mycelial growth inhibition at 50 mg/l at 26 degC after 48 hr by agar diffusion assay. The following applies: read-out: GI. It counts as functional.
Experiment [11] relates to Colletotrichum gossypii. The experiment in a line: In vitro fungicidal activity against Colletotrichum gossypii assessed as mycelial growth inhibition at 26 degC after 48 hr by agar diffusion assay. The class given is functional, organism-based.
For experiment [12], the system named is Fusarium graminearum. The experiment in a line: In vitro fungicidal activity against Fusarium graminearum assessed as mycelial growth inhibition at 26 degC after 48 hr by agar diffusion assay. The class given is functional, organism-based.
The subject of experiment [13] is Rhizoctonia solani. The experiment in a line: In vitro fungicidal activity against Rhizoctonia solani assessed as mycelial growth inhibition at 50 mg/l at 26 degC after 48 hr by agar diffusion assay. It counts as functional. Conditions: read-out: GI.
In experiment [14] the test system is Botrytis cinerea. The experiment in a line: In vitro fungicidal activity against Botryotinia fuckeliana assessed as mycelial growth inhibition at 50 mg/l at 26 degC after 48 hr by agar diffusion assay. It counts as functional. Conditions: read-out: GI.
Experiment [15] concerns Fusarium graminearum. The experiment can be described thus: In vitro fungicidal activity against Fusarium graminearum assessed as mycelial growth inhibition at 50 mg/l at 26 degC after 48 hr by agar diffusion assay. It counts as functional. The following applies: read-out: GI.
The test system of experiment [16] is Dothiorella gregaria. The experiment can be described thus: In vitro fungicidal activity against Dothiorella gregaria assessed as mycelial growth inhibition at 26 degC after 48 hr by agar diffusion assay. It counts as functional, organism-based.
Experiment [17] deals with Dothiorella gregaria. The experiment in a line: In vitro fungicidal activity against Dothiorella gregaria assessed as mycelial growth inhibition at 50 mg/l at 26 degC after 48 hr by agar diffusion assay. Conditions: read-out: GI. It counts as functional.
For experiment [18], the system named is Fusarium oxysporum. The experiment can be described thus: In vitro fungicidal activity against Fusarium oxysporum assessed as mycelial growth inhibition at 26 degC after 48 hr by agar diffusion assay. The class given is functional, organism-based.

Take `CC[C@H](CCn1cncn1)c1ccccc1`: the inhibition of growth at 100 µg/mL in [1] is 80%; in [2], 60%; in experiment [3], 70%; in experiment [4], 81%; in [5], 52%; in experiment [6] it was 60%.
Take `CC[C@@H](CCn1cncn1)c1ccccc1`: the inhibition of growth at 100 µg/mL in experiment [1] came to 75%; in [2], 55%; in experiment [3], 50%; in experiment [4], 60%; in experiment [5], 52%; in experiment [6], 63%.
For `CC[C@H](CCn1cncn1)c1ccc(F)cc1`, the inhibition of growth at 100 µg/mL in [1] came out at 82%; in experiment [2], 50%; in experiment [3], 78%; in [4], 82%; in experiment [5], 36%; in experiment [6], 63%.
As for `CC[C@@H](CCn1cncn1)c1ccc(F)cc1`, the inhibition of growth at 100 µg/mL in experiment [1] is 85%; in experiment [2] it was 60%; in [3] it was 65%; in experiment [4] it was 75%; in experiment [5], 52%; in experiment [6], 56%.
As to `CC[C@H](CCn1cncn1)c1ccc(Cl)cc1`, the inhibition of growth at 100 µg/mL came out at 85% in [1]; 91% in [2]; 97% in experiment [3]; 93% in [4]; 94% in experiment [5]; 76% in experiment [6].
As for `CC[C@@H](CCn1cncn1)c1ccc(Cl)cc1`, the inhibition of growth at 100 µg/mL in experiment [1] was determined as 83%; in experiment [2], 80%; in [3] it was 85%; in experiment [4], 80%; in experiment [5], 84%; in experiment [6], 73%.
In the case of `CC[C@H](CCn1cncn1)c1ccc(OC)cc1`, the inhibition of growth at 100 µg/mL in experiment [1] stood at 60%; in experiment [2], 65%; in [3] it was 55%; in experiment [4], 82%; in experiment [5], 30%; in [6], 66%.
As for `CC[C@@H](CCn1cncn1)c1ccc(OC)cc1`, the inhibition of growth at 100 µg/mL in [1] was determined as 73%; in experiment [2] it was 40%; in experiment [3], 50%; in experiment [4] it was 45%; in [5], 30%; in experiment [6], 42%.
On to `CCC[C@H](CCn1cncn1)c1ccccc1`, for which the inhibition of growth at 100 µg/mL came out at 97% in experiment [1]; 80% in experiment [2]; 92% in [3]; 100% in experiment [4]; 98% in [5]; 83% in experiment [6].
Regarding `CCC[C@@H](CCn1cncn1)c1ccccc1`, the inhibition of growth at 100 µg/mL in [1] amounted to 78%; in experiment [2] it was 55%; in experiment [3], 75%; in [4] it was 67%; in experiment [5] it was 44%; in [6] it was 52%.
Turning to `CCC[C@H](CCn1cncn1)c1ccc(F)cc1`, the inhibition of growth at 100 µg/mL stood at 90% in [1]; 82% in experiment [2]; 95% in experiment [3]; 100% in experiment [4]; 71% in experiment [5]; 85% in experiment [6].
For the compound `CCC[C@@H](CCn1cncn1)c1ccc(F)cc1`, the inhibition of growth at 100 µg/mL was 86% in experiment [1]; 73% in [2]; 90% in experiment [3]; 83% in experiment [4]; 94% in [5]; 83% in [6].
`CCC[C@H](CCn1cncn1)c1ccc(OC)cc1`: the inhibition of growth at 100 µg/mL in [1] was 78%; in experiment [2] it was 90%; in [3], 80%; in experiment [4] it was 90%; in experiment [5], 60%; in experiment [6], 66%.
On to `CCC[C@@H](CCn1cncn1)c1ccc(OC)cc1`, for which the inhibition of growth at 100 µg/mL in experiment [1] turned out to be 90%; in [2] it was 75%; in [3], 90%; in experiment [4] it was 93%; in experiment [5] it was 92%; in experiment [6], 76%.
Consider `CCCC[C@H](CCn1cncn1)c1ccccc1`, for which the inhibition of growth at 100 µg/mL in [1] was 90%; in [2], 66%; in experiment [3], 87%; in experiment [4], 100%; in [5], 91%; in experiment [6] it was 71%.
Take `CCCC[C@@H](CCn1cncn1)c1ccccc1`: the inhibition of growth at 100 µg/mL in experiment [1] was determined as 87%; in experiment [2], 74%; in [3] it was 82%; in [4], 96%; in [5] it was 91%; in [6] it was 71%.
As a reminder, the EC50 is the midpoint of the concentration-response curve. Take `CCCC[C@H](CCn1cncn1)c1ccc(F)cc1`: the inhibition of growth at 100 µg/mL in experiment [1] was determined as 100%; in experiment [2], 100%; in experiment [3], 100%; in [4], 100%; in experiment [5] it was 100%; in [6], 95%. Besides, the EC50 stood at 36 µM in [7]; 61 µM in [9]; 61 µM in experiment [11]; 66 µM in experiment [12]; 15 µM in [16]; 112 µM in experiment [18]. For the same compound, the inhibition of growth at 50 µg/mL turned out to be 99% in [8]; 100% in experiment [10]; 99% in experiment [13]; 100% in experiment [14]; 89% in experiment [15]; 100% in experiment [17].
Turning to `CCCC[C@@H](CCn1cncn1)c1ccc(F)cc1`, the inhibition of growth at 100 µg/mL in experiment [1] was 100%; in experiment [2], 96%; in [3], 95%; in [4], 97%; in experiment [5] it was 96%; in [6] it was 83%. In addition, the EC50 in experiment [7] is 49 µM; in experiment [9] it was 56 µM; in [11], 63 µM; in [12], 104 µM; in experiment [16], 79 µM; in experiment [18] it was 109 µM. Further, the inhibition of growth at 50 µg/mL in [8] amounted to 88%; in experiment [10], 85%; in experiment [13], 88%; in [14] it was 81%; in [15], 70%; in experiment [17] it was 71%.
Turning to `CCCC[C@H](CCn1cncn1)c1ccc(Cl)cc1`, the inhibition of growth at 100 µg/mL came out at 91% in experiment [1]; 82% in experiment [2]; 85% in [3]; 100% in experiment [4]; 88% in experiment [5]; 73% in experiment [6].
Regarding `CCCC[C@@H](CCn1cncn1)c1ccc(Cl)cc1`, the inhibition of growth at 100 µg/mL in [1] was 84%; in experiment [2] it was 78%; in experiment [3] it was 85%; in experiment [4] it was 97%; in experiment [5] it was 94%; in experiment [6], 69%.
